Values after ≈ are worked out from the molar mass of the structure shown. Where two headings read alike, the source gives them in different places.
How the values were obtained:
[1] = test system: P. falciparum Dd2 (chloroquine-resistant); assay: SYBR green I-based parasite viability assay, Dd2 strain; assay type: cell-based, Plasmodium falciparum; details: for EC50: Plasmodium falciparum, DD2, 72 h
Procedure, shortened: (§1)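 Parasites grown in human A+ erythrocytes in RPMI 1640 (25 mM HEPES pH 7.4, 26 mM NaHCO3, 2% dextrose, hypoxanthine, gentamycin, 0.5% Albumax II), 37 °C, 5% CO2. Compound DMSO dilutions (<0.125% DMSO) at 1% parasitemia, 2% hematocrit; chloroquine baseline. After 72 h: frozen at −80 °C, thawed, lysed with saponin/Triton/EDTA buffer containing 0.01% SYBR Green I, 30 min dark at 37 °C; fluorescence read at 485/530 nm. EC50 from 3 experiments × 3 replicates (±SD).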

[2] = test system: P. falciparum 3D7 (chloroquine-sensitive); assay: SYBR green I-based parasite viability assay, 3D7 strain; assay type: cell-based; details: Plasmodium falciparum, 3D7, 72 h
Procedure, shortened: as §1

[3] = test system: HepG2 human hepatocyte cells; assay: MTS cytotoxicity assay; assay type: cell-based; details: for EC50: Homo sapiens
Procedure, shortened: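 HepG2 seeded at 2500 cells/well in 384-well plates with compound dilutions, 48 h at 37 °C, 5% CO2. MTS reagent added for a further 3 h; absorbance read at 490 nm. EC50 from 3 independent experiments, each in triplicate (±SD).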

[4] = test system: P. falciparum HB3 (chloroquine-sensitive); assay: Image-based merozoite egress and invasion assay; assay type: cell-based, Plasmodium falciparum; details: for parasite phenotype in sample micrographs: 1 μM at 42 hpi for 24 h (Fig. 4 legend); for effect on merozoite egress and invasion: exposed at 42 hpi (schizont stage) for 24 h, 10 μM per method
Procedure, shortened: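 Sorbitol-synchronized HB3 at 1.5% hematocrit and 5% parasitemia, exposed at 42 hpi for 24 h alongside GlcNAc, E-64 and artemisinin references. Stained with WGA-Alexa Fluor 488 and Mitotracker Red CMXRos (1 nM each, 37 °C, 20 min), then fixed in 4% paraformaldehyde with DAPI. Five fields per well imaged at 405/488/635 nm (40× objective) with automated detection of parasitized erythrocytes.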

β-hematin formation = assay: β-Hematin formation assay; assay type: biochemical; details: 100 μM; for %Inhibition of β-hematin formation: average of two separate experiments
Procedure, shortened: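 Compound added with water, acetone and Nonidet P-40, then hematin-DMSO suspension; incubated 6 h at 37 °C with shaking. β-Hematin measured by pyridine ferrochrome method: 5% v/v final pyridine (from water/20% acetone/HEPES/50% pyridine solution), 10 min under the same conditions, absorbance at 405 nm. Chloroquine and 8-hydroxyquinoline run as references.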

P. falciparum = assay: Parasitemia after treatment at late schizont/segmenter stage; assay type: cell-based, Plasmodium falciparum; details: 5× EC50, 24 h; compared to control cultures
P. falciparum Dd2 [5] = assay: Stage specificity, YOYO-1 flow cytometry of synchronized cultures; assay type: cell-based, Plasmodium falciparum; details: treated at ring stage (6 hpi), 5× EC50; monitored every 12 h
Procedure, shortened: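 Aliquots taken every 12 h over 48 h. Samples fixed in 0.04% glutaraldehyde/PBS, permeabilized with 0.25% Triton X-100, RNase-treated and stained with YOYO-1. Flow cytometry at 488 nm excitation with a 530/30 filter; DNA content plotted against cell count.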

[6] = test system: P. berghei ANKA expressing luciferase; assay: Elimination of existing infection, luciferase IVIS imaging; assay type: in vivo, Plasmodium berghei in Swiss Webster mice; details: 100 mg/kg once daily oral, started 72 h post-infection; Swiss Webster mice
Procedure, shortened: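 Swiss Webster mice infected with 10^4 luciferase-expressing P. berghei ANKA on day 0 and grouped at 72 h (n = 5/group). Oral gavage once daily for 5 days: test compound 100 mg/kg, chloroquine 40 mg/kg, or vehicle (2% methylcellulose, 0.5% Tween80). On day 7, D-luciferin 150 mg/kg injected; signal detected and quantified by IVIS.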

P. falciparum Dd2 [7] = assay: Stage specificity, Giemsa-stained thin smears of synchronized cultures; assay type: cell-based, Plasmodium falciparum
Microsomal stability = assay type: in vitro ADME; details: mouse, liver microsomes
P. berghei ANKA = assay: Peters' four-day test, murine malaria model; assay type: in vivo, Plasmodium berghei in balb/c mice; details: 100 mg/kg twice daily oral
[8] = Aqueous solubility at pH 7.4, UV-visible absorption based method; assay type: physicochemical; details: aqueous solution at pH 7.4, pH 7.4, aqueous buffer
[9] = HepG2, 48 h, read-out: HepG2 EC50

## COc1ccc2nc(/C=C/c3ccc(C(F)(F)F)cc3)cc(NCCCN(C)C)c2c1 [Compound 10]
[1]; read-out: Dd2 EC50
  EC50: 726 ± 40 nM
[2]; read-out: 3D7 EC50
  EC50: 605 ± 40 nM
[3]; [9]
  EC50: > 20 µM

## COc1ccc2nc(/C=C/c3ccccc3)cc(NCCCN(C)C)c2c1 [Compound 8]
[1]; read-out: Dd2 EC50
  EC50: 323 ± 40 nM
[2]; read-out: 3D7 EC50
  EC50: 302 ± 10 nM
[3]; [9]
  EC50: 19.9 ± 0.04 µM

## CC(=O)N[C@@H]1[C@@H](O)[C@H](O)[C@@H](CO)O[C@H]1O [N-acetylglucosamine]
[4]
  parasite phenotype in sample micrographs: accumulation of extracellular merozoites
  effect on merozoite egress and invasion: blocks invasion

## COC(=O)c1ccc(/C=C/c2cc(NCCCN(C)C)c3cc(OC)ccc3n2)cc1 [Compound 11]
[1]; read-out: Dd2 EC50
  EC50: 138 ± 60 nM
[2]; read-out: 3D7 EC50
  EC50: 294 ± 60 nM
[3]; [9]
  EC50: 14.9 ± 0.03 µM

## CCN(CC)CCCC(C)Nc1ccnc2cc(Cl)ccc12 (stereo not shown) [Chloroquine, reference compound]
β-hematin formation
  inhibition of β-hematin formation, in words: complete inhibition
  %Inhibition of β-hematin formation: 100 ± 1.78%
[1]; Dd2 versus 3D7
  EC50 fold higher in Dd2 compared to 3D7: 15 fold
[1]; read-out: Dd2 EC50
  EC50: 172 nM
[2]; read-out: 3D7 EC50
  EC50: 11 ± 2 nM
[3]; [9]
  EC50: > 20 µM

## COc1ccc2nc(/C=C/c3ccc(F)cc3)cc(NCCCN(C)C)c2c1 [Compound 9]
[1]; read-out: Dd2 EC50
  EC50: 137 ± 50 nM
[2]; read-out: 3D7 EC50
  EC50: 299 ± 40 nM
[3]; [9]
  EC50: 12.6 ± 0.01 µM

## CC(C)C[C@H](NC(=O)[C@H]1O[C@@H]1C(=O)O)C(=O)NCCCCN=C(N)N (relative stereo) [Compound E-64, L-trans-epoxysuccinyl-leucylamido-(4-guanidino)butane]
[4]
  effect on merozoite egress and invasion: completely blocks egress

## C[C@@H]1CC[C@H]2[C@@H](C)C(=O)O[C@@H]3O[C@@]4(C)CC[C@@H]1[C@]32OO4 [artemisinin, reference compound]
P. falciparum
  culture parasitemia after exposure at 42 hpi: does not cause similar marked reduction
P. falciparum Dd2 [5]
  intraerythrocytic maturation by flow cytometry: maturation is blocked
[4]
  effect on merozoite egress and invasion: no effect on invasion

## COc1ccc2nc(/C=C/c3ccc([N+](=O)[O-])cc3)cc(NCCCN(C)C)c2c1 [Compound 12]
[1]; read-out: Dd2 EC50
  EC50: 57 ± 30 nM
[2]; read-out: 3D7 EC50
  EC50: 197 ± 20 nM
[3]; [9]
  EC50: 15.3 ± 0.05 µM

## COc1ccc2nc(/C=C/c3ccc(F)cc3)cc(NCCCN3CCOCC3)c2c1 [Compound 14]
[1]; read-out: Dd2 EC50
  EC50: 208 ± 40 nM
[2]; read-out: 3D7 EC50
  EC50: 310 ± 20 nM
[3]; [9]
  EC50: 13.6 ± 0.05 µM

## COC(=O)c1ccc(/C=C/c2cc(NCCCN3CCOCC3)c3cc(OC)ccc3n2)cc1 [Compound 16]
[1]; read-out: Dd2 EC50
  EC50: 471 ± 80 nM
[2]; read-out: 3D7 EC50
  EC50: 322 ± 40 nM
[3]; [9]
  EC50: 12.8 ± 0.02 µM

## CCN(CC)CCCC(C)Nc1cc(/C=C/c2ccc([N+](=O)[O-])cc2)nc2ccc(OC)cc12 (stereo not shown) [UCF 501, 4-Nitro styrylquinoline (NSQ)]
β-hematin formation
  inhibition of β-hematin formation, in words: totally inactive
  %Inhibition of β-hematin formation: 0 ± 0.07%
P. falciparum
  culture parasitemia after exposure at 42 hpi: significant reduction
[6]
  luciferase expressing parasite burden, delayed treatment: almost cleared
P. falciparum Dd2 [5]
  intraerythrocytic maturation by flow cytometry: maturation is blocked
P. falciparum Dd2 [7]; 5× EC50, compared to untreated controls
  ring-infected erythrocytes after exposure at 42 hpi: scarcely seen
P. falciparum Dd2 [7]; 5× EC50, treated at 42 hpi
  blocking merozoite egress: inactive
P. falciparum Dd2 [7]; after treatment, all stages of the intraerythrocytic lifecycle
  time to phenotypically observable developmental changes: ≤ 12 h
[1]; read-out: EC50 Dd2
  EC50: 67 ± 8 nM
Microsomal stability
  remaining at 1 h: 47.8%
Microsomal stability; Microsomal stability t1/2, mouse liver microsomes
  half-life: 56.2 min
[2]; read-out: EC50 3D7
  EC50: 119 ± 3 nM
P. berghei ANKA; 4 days, Balb/c mice, no infection up to day 30
  mice cured of malaria infection: 4/5
P. berghei ANKA; day 22
  parasitemia in the one animal not cured, day 22: 0.2%
P. berghei ANKA; day 27, euthanized
  parasitemia in the one animal not cured, day 27: 40%
[4]
  parasite phenotype in sample micrographs: accumulation of extracellular merozoites
  effect on merozoite egress and invasion: blocks invasion
[3]; HepG2 EC50 versus Dd2 EC50
  selectivity: 192
[3]; HepG2, 48 h, read-out: EC50 HepG2
  EC50: 12.92 ± 0.07 µM
[3]; HepG2, read-out: EC50 in HepG2 cells
  EC50: 12.9 µM
[8]
  solubility: 290 µg/mL (≈ 626 µM)

## Oc1cccc2cccnc12 [8-Hydroxyquinoline]
β-hematin formation
  %Inhibition of β-hematin formation: 6 ± 0.42%

## COc1ccc2nc(/C=C/c3ccc(C(F)(F)F)cc3)cc(NCCCN3CCOCC3)c2c1 [Compound 15]
[1]; read-out: Dd2 EC50
  EC50: 735 ± 60 nM
[2]; read-out: 3D7 EC50
  EC50: 599 ± 30 nM
[3]; [9]
  EC50: > 20 µM

## COc1ccc2nc(/C=C/c3ccccc3)cc(NCCCN3CCOCC3)c2c1 [Compound 13]
[1]; read-out: Dd2 EC50
  EC50: 303 ± 40 nM
[2]; read-out: 3D7 EC50
  EC50: 373 ± 30 nM
[3]; [9]
  EC50: 18 ± 0.04 µM

## COc1ccc2nc(/C=C/c3ccc([N+](=O)[O-])cc3)cc(NCCCN3CCOCC3)c2c1 [Compound 17]
[1]; read-out: Dd2 EC50
  EC50: 123 ± 50 nM
[2]; read-out: 3D7 EC50
  EC50: 193 ± 50 nM
[3]; [9]
  EC50: 15.7 ± 0.07 µM

From publication PMC5350499 (International Journal for Parasitology: Drugs and Drug …, 2017)
